Test results from ChEMBL document CHEMBL5634162, “Cyclohexylalanine-Containing α-Helical Amphipathic Peptide Targets Cardiolipin, Rescuing Mitochondrial Dysfunction in Kidney Injury” (J Med Chem, 2024).
Activity calls are given as the source filed them. Where a SMILES comes first, the peptide text is derived from it. Bridges are numbered along the chain shown (N, C = ends). Roman numbers before positions name the chains, in order. [ ]: non-standard residue; d: D form. The star is where a group is joined. 5TAMRA = CN(C)c1ccc2c(c1)Oc1cc(N(C)C)ccc1C21OC(=O)c2cc(C(=O)*)ccc21; Cha = N[C@@H](CC1CCCCC1)C(=O)O

Tests used:
Mus musculus [1] = assay: Protection against colistin-induced nephrotoxicity in C57BL/6 mouse model assessed as reduction in renal fibrosis at 1 mg/kg, ip administered once every other day measured after 7 days by […] analysis; assay type: functional, organism-based; details: time 7.0 day
Method in brief: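 Seven-week-old male C57BL/6 mice got colistin 20 mg/kg SC daily for 7 days plus peptide 1 mg/kg intraperitoneally every other day; groups of n = 5 (control, colistin, colistin + peptide). Kidneys were taken at day 7. Cytochrome C was detected by immunohistochemistry (citrate antigen retrieval, HRP-polymer detection, hematoxylin counterstain). Sections were also stained with PAS and Masson's trichrome to score histologic damage and fibrosis.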

Mus musculus [2] = assay: Protection against colistin-induced nephrotoxicity in C57BL/6 mouse model assessed as reduction in P-21 level at 1 mg/kg, ip administered once every other day measured after 7 days by IHC analysis; assay type: functional, organism-based; details: time 7.0 day
Method in brief: (§1)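 Male C57BL/6 mice, 7 weeks: colistin 20 mg/kg sc daily for 7 days, peptide 1 mg/kg ip once every other day, n = 5 per group. Day-7 kidney sections, citrate antigen retrieval, immunohistochemistry with HRP polymer secondary and hematoxylin counterstain; PAS and Masson's trichrome for damage.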

[3] = Drug uptake in CCCP-damaged mitochondria of human HeLa cells at 100 nM incubated for 3 hrs by MitoTracker probe based assay; assay type: ADME; details: 0.1 µM
Method in brief: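 HeLa cells given TAMRA-labelled peptide 100 nM for 3 h with MitoTracker staining; mitochondria damaged with 20 μM CCCP (30 min) or by CCCP during time-lapse confocal imaging. Red/green Pearson r calculated.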

[4] = Drug localization in CCCP-damaged mitochondria of human HeLa cells at 100 nM incubated for 3 hrs by NAO probe based assay; assay type: ADME; details: 0.1 µM
Method in brief: (§2)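 HeLa cells given TAMRA-labelled peptide 100 nM for 3 h and cardiolipin stained with NAO (100 nM, 1 h), with or without 20 μM CCCP for 30 min; LysoTracker 50 nM. Confocal images, Pearson r from five independent images (63×) per condition.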

Mus musculus [5] = assay: Protection against colistin-induced nephrotoxicity in C57BL/6 mouse model assessed as reduction in NGAL level at 1 mg/kg, ip administered once every other day measured after 7 days by IHC analysis; assay type: functional, organism-based; details: time 7.0 day; method in brief: as §1
Epithelial cell [6] = assay: Reversal of H2O2-induced p21 mRNA level in human tubular epithelial cells at 10 to 100 nM by qPCR analysis; assay type: functional, cell-based; details: dose 10-100 nM
Epithelial cell [7] = assay: Reversal of H2O2-induced IL-18 mRNA level in human tubular epithelial cells at 10 to 100 nM by qPCR analysis; assay type: functional, cell-based; details: dose 10-100 nM
Mitochondria [8] = assay: Inhibition of CCCP -induced mitochondrial ROS generation in human HeLa cells incubated for 190 mins followed by CCCP addition measured after 90 mins by MitoSOX probe based analysis; assay type: functional; details: dose 5-20 nM
Method in brief: (§3)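 HeLa cells seeded, stained 24 h later with MitoSOX 5 μM for 10 min, washed, HBSS, read on plate reader at 37 °C (Ex/Em 510/580 nm).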

Mitochondria [9] = assay: Inhibition of antimycin A-induced mitochondrial ROS generation in human HeLa cells incubated for 190 mins followed by antimycin A addition measured after 90 mins by MitoSOX probe based analysis; assay type: functional; details: dose lower […], dose upper 10.0 nM; method in brief: as §3
[10] = Drug localization in lysosomes of human HeLa cells at 100 nM incubated for 3 hrs by NAO probe based analysis; assay type: ADME, subcellular, Lysosome; details: 0.1 µM; method in brief: as §2
Epithelial cell [11] = assay: Reversal of H2O2-induced mitochondrial dysfunction in human tubular epithelial cells assessed as increase in glycolytic PER level measured for 40 to 60 mins by Seahorse assay; assay type: functional, cell-based; details: dose 10-50 nM, time 40-60 min
Method in brief: (§4)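 hTECs were exposed to H2O2 with peptide at 10 or 50 nM (n = 6 per group), then run on a Seahorse XFe96. OCR was read after sequential 2 μM oligomycin, 1 μM FCCP, and 0.5 μM rotenone/antimycin A. ECAR was read after 10 mM glucose, 1 μM oligomycin and 50 mM 2-DG. Glycolytic proton efflux rate was taken as glycoATP production rate.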

Epithelial cell [12] = assay: Reversal of H2O2-induced p16 mRNA level in human tubular epithelial cells at 10 to 100 nM by qPCR analysis; assay type: functional, cell-based; details: dose 10-100 nM
Mus musculus [13] = assay: Protection against […] C57BL/6 mouse model assessed as increase in NQO-1 mRNA level at 1 mg/kg, ip administered thrice a week prior to induction of bilateral ischemia-reperfusion injury measured after 6 days by qPCR analysis; assay type: functional, organism-based; details: time 6.0 day
[14] = Drug localization in mitochondria of human tubular epithelial cells upto 100 nM by MitoTracker probe based assay; assay type: ADME; details: epithelial cell, 0.1 µM
Epithelial cell [15] = assay: Reversal of H2O2-induced mitochondrial dysfunction in human tubular epithelial cells assessed as increase in OCR level measured for 40 to 60 mins by Seahorse assay; assay type: functional, cell-based; details: dose 10-50 nM, time 40-60 min; method in brief: as §4
Epithelial cell [16] = assay: Inhibition of H2O2-induced apoptosis in human tubular epithelial cells at 10 to 100 nM by Annexin V-FITC/PI staining based flow cytometry; assay type: functional; details: dose 10-100 nM
Method in brief: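 hTECs exposed to H2O2 0.5 mM; annexin V-FITC/propidium iodide staining 15 min at room temperature in the dark, apoptosis and necrosis percentages by flow cytometry.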

HeLa [17] = assay: Cytoprotective activity against CCCP-induced cell death in human HeLa cells assessed as increase in cell survival measured for 4 hrs by fluorescence based analysis; assay type: functional
Epithelial cell [18] = assay: Induction of H2O2-reduced mitochondrial membrane potential in human tubular epithelial cells at 20 to 60 nM pretreated for 3 hrs followed by H2O2 addition measured after 30 mins by fluorescence based analysis; assay type: functional; details: dose 20-60 nM
Method in brief: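 hTECs given peptide 3 h then H2O2 1 mM for 30 min; TMRE 600 nM for 15 min, washed, HBSS, plate reader at 37 °C (Ex/Em 525/575 nm).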

[19] = Drug uptake in human HeLa cells at 100 nM incubated for 3 hrs in presence of M-beta-CD by FACS analysis; assay type: ADME, cell-based; details: 0.1 µM
Method in brief: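 HeLa cells pretreated 30 min with the endocytosis inhibitor (methyl-β-cyclodextrin for cholesterol depletion), then given 100 nM TAMRA-labelled peptide for 3 h and analysed by FACS.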

HeLa [20] = assay: Induction of CCCP-reduced ATP production in human HeLa cells incubated for 3 hrs followed by CCCP addition measured after 1 hr by luminescence based analysis; assay type: functional, cell-based; details: dose 5-20 nM, time 4.0 hrs
Method in brief: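 Cellular ATP measured by luminescence with an ATP detection kit after peptide pretreatment.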

Mus musculus [21] = assay: Protection against colistin-induced nephrotoxicity in C57BL/6 mouse model assessed as appearance of compact cristae in mitochondria of kidney at 1 mg/kg, ip administered once every other day measured after 7 days by TEM analysis; assay type: functional, organism-based; details: time 7.0 day
Method in brief: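 Male C57BL/6 mice, 7 weeks, given colistin 20 mg/kg sc daily for 7 days with peptide 1 mg/kg ip once every other day, n = 5 per group; kidney mitochondria examined by TEM.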

Mus musculus [22] = assay: Protection against colistin-induced nephrotoxicity in C57BL/6 mouse model assessed as reduction in 8-OHdG level at 1 mg/kg, ip administered once every other day measured after 7 days by IHC analysis; assay type: functional, organism-based; details: time 7.0 day; method in brief: as §1
Mus musculus [23] = assay: Protection against […] C57BL/6 mouse model assessed as decrease in serum creatinine level at 1 mg/kg, ip measured after 23 hrs; assay type: functional, organism-based
Epithelial cell [24] = assay: Induction of H2O2-reduced ATP production in human tubular epithelial cells at 10 to 20 nM incubated for 3 hrs followed by H2O2 measured after 1 hr by fluorescene based analysis; assay type: functional; details: dose 10-20 nM, time 4.0 hrs

CC(=O)N[C@@H](CC1CCCCC1)C(=O)N[C@H]1CSSC[C@@H](C(=O)N[C@@H](CCCNC(=N)N)C(N)=O)NC(=O)[C@H](CC2CCCCC2)NC(=O)[C@H](CCCNC(=N)N)NC(=O)[C@H](CCCNC(=N)N)NC(=O)[C@H](CC2CCCCC2)NC(=O)[C@H](CC(C)C)NC(=O)[C@H](CCCNC(=N)N)NC(=O)[C@@H](NC(=O)[C@H](CC2CCCCC2)NC(=O)c2ccc3c(c2)C(=O)OC32c3ccc(N(C)C)cc3Oc3cc(N(C)C)ccc32)CSSC[C@@H](C(=O)N[C@@H](CCCNC(=N)N)C(N)=O)NC(=O)[C@H](CC2CCCCC2)NC(=O)[C@H](CCCNC(=N)N)NC(=O)[C@H](CCCNC(=N)N)NC(=O)[C@H](CC2CCCCC2)NC(=O)[C@H](CC(C)C)NC(=O)[C@H](CCCNC(=N)N)NC1=O (I: Ac-[Cha]CRL[Cha]RR[Cha]CR-NH2 / II: 5TAMRA-[Cha]CRL[Cha]RR[Cha]CR-NH2; disulfide I:2-II:9, I:9-II:2)
active: Activity (Mus musculus [1]) | Activity (Mus musculus [2]) | Activity (Mus musculus [5]) | Activity (Epithelial cell [6]) | Activity (Epithelial cell [7]) | inhibition (Mitochondria [8]) Dose-Dependent Effect | inhibition (Mitochondria [9]) Dose-Dependent Effect | Activity (Epithelial cell [11]) Dose-Dependent Effect | Activity (Epithelial cell [12]) | Activity (Mus musculus [13]) | Activity (Epithelial cell [15]) Dose-Dependent Effect | inhibition (Epithelial cell [16]) | Activity (HeLa [17]) | Activity (Epithelial cell [18]) | Activity (HeLa [20]) Dose-Dependent Effect | Activity (Mus musculus [21]) | Activity (Mus musculus [22]) | Activity (Mus musculus [23]) | Activity (Epithelial cell [24])
Not Active: Drug uptake [19]
Active: Drug uptake [3] | Drug uptake [4] | Drug uptake [10] | Drug uptake [14]
